In brackets after ≈: the same amount, converted by molar mass.
Key:
[1] = system: Enterococcus faecalis; experiment: Antibacterial activity against Enterococcus faecalis ATCC 19433 after 16 hrs at 36 degC by microdilution method; format: functional; details: ATCC 19433, 16 h
Procedure, shortened: (§1)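 Broth microdilution in Brain Heart Infusion broth, following NCCLS/CLSI. Test compounds were serially diluted 2-fold from stock. The MIC was the lowest concentration with no visible bacterial growth after incubation at 36 °C. Mupirocin and amoxicillin were tested the same way as references.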

[2] = Inhibition of Staphylococcus aureus methionyl-tRNA synthetase assessed as decrease in [35S]methionyl-tRNA generation
[3] = system: Staphylococcus aureus; experiment: Antibacterial activity against methicillin-resistant Staphylococcus aureus KS2007-6 after 16 hrs at 36 degC by microdilution method; format: functional
Procedure, shortened: (§2)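 Broth microdilution per CLSI in Mueller-Hinton broth for staphylococci. Stock solutions were diluted in a 2-fold serial series to final test concentrations. The MIC was read as the lowest concentration that prevented visible bacterial growth after incubation at 36 °C. Mupirocin and amoxicillin were run by the same method as references.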

[4] = system: Staphylococcus aureus; experiment: Antibacterial activity against Staphylococcus aureus ATCC 6538P after 16 hrs at 36 degC by microdilution method; format: functional
Procedure, shortened: (§3)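 Broth microdilution in Mueller-Hinton broth, following NCCLS/CLSI. Stock solutions were serially diluted 2-fold to the final test concentrations. The MIC was the lowest concentration that prevented visible growth after incubation at 36 °C. Mupirocin and amoxicillin were reference antibiotics run by the same method.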

[5] = system: Staphylococcus epidermidis; experiment: Antibacterial activity against Staphylococcus epidermidis ATCC 12228 after 16 hrs at 36 degC by microdilution method; format: functional; details: ATCC 12228, 16 h; procedure, shortened: as §3
[6] = system: Staphylococcus aureus; experiment: Antibacterial activity against Staphylococcus aureus Smith after 16 hrs at 36 degC by microdilution method; format: functional; procedure, shortened: as §3
[7] = system: Staphylococcus aureus; experiment: Antibacterial activity against Staphylococcus aureus ATCC 10537 after 16 hrs at 36 degC by microdilution method; format: functional; details: ATCC 10537, 16 h; procedure, shortened: as §3
[8] = system: Staphylococcus aureus; experiment: Antibacterial activity against Staphylococcus aureus ATCC 25923 after 16 hrs at 36 degC by microdilution method; format: functional; details: ATCC 25923, 16 h; procedure, shortened: as §3
[9] = system: Enterococcus faecalis; experiment: Antibacterial activity against Enterococcus faecalis ATCC 29212 after 16 hrs at 36 degC by microdilution method; format: functional; details: ATCC 29212, 16 h; procedure, shortened: as §1
[10] = system: Enterococcus faecium; experiment: Antibacterial activity against Enterococcus faecium ATCC 10541 after 16 hrs at 36 degC by microdilution method; format: functional; details: ATCC 10541, 16 h; procedure, shortened: as §1
[11] = system: Staphylococcus aureus; experiment: Antibacterial activity against Staphylococcus aureus SP-N2 after 16 hrs at 36 degC by microdilution method; format: functional; procedure, shortened: as §2
[12] = system: Staphylococcus aureus; experiment: Antibacterial activity against Staphylococcus aureus GIORGIO after 16 hrs at 36 degC by microdilution method; format: functional; procedure, shortened: as §3

SMILES	MIC [1] [µg/mL]	IC50 [2] [nM]	MIC [3] [µg/mL]	MIC [4] [µg/mL]	MIC [5] [µg/mL]	MIC [6] [µg/mL]	MIC [7] [µg/mL]	MIC [8] [µg/mL]	MIC [9] [µg/mL]	MIC [10] [µg/mL]	MIC [11] [µg/mL]	MIC [12] [µg/mL]
O=c1cc(NCCCNCc2ccc(Cl)c(Cl)c2)[nH]c2ccccc12	2 (≈ 5.32 µM)	3.4	8 (≈ 21.3 µM)	4 (≈ 10.6 µM)	8 (≈ 21.3 µM)	16 (≈ 42.5 µM)	16 (≈ 42.5 µM)	16 (≈ 42.5 µM)	2 (≈ 5.32 µM)	0.5 (≈ 1.33 µM)	8 (≈ 21.3 µM)	32 (≈ 85 µM)
COCC(CNCc1ccc(Cl)c(Cl)c1)CNc1cc(=O)c2ccccc2[nH]1 (centres undefined)	0.5 (≈ 1.19 µM)	15	4 (≈ 9.52 µM)	4 (≈ 9.52 µM)	4 (≈ 9.52 µM)	8 (≈ 19 µM)	8 (≈ 19 µM)	16 (≈ 38.1 µM)	0.5 (≈ 1.19 µM)	0.125 (≈ 0.297 µM)	8 (≈ 19 µM)	16 (≈ 38.1 µM)
O=c1cc(NCC(CNCc2ccc(Cl)c(Cl)c2)OCc2ccccc2)[nH]c2ccccc12 (centres undefined)	2 (≈ 4.15 µM)	24.7	2 (≈ 4.15 µM)	4 (≈ 8.29 µM)	2 (≈ 4.15 µM)	4 (≈ 8.29 µM)	4 (≈ 8.29 µM)	4 (≈ 8.29 µM)	2 (≈ 4.15 µM)	0.5 (≈ 1.04 µM)	4 (≈ 8.29 µM)	4 (≈ 8.29 µM)
O=C(OC(CNCc1ccc(Cl)c(Cl)c1)CNc1cc(=O)c2ccccc2[nH]1)c1ccccc1 (centres undefined)	16 (≈ 32.2 µM)	69.4	32 (≈ 64.5 µM)	32 (≈ 64.5 µM)	16 (≈ 32.2 µM)	32 (≈ 64.5 µM)	64 (≈ 129 µM)	64 (≈ 129 µM)	16 (≈ 32.2 µM)	8 (≈ 16.1 µM)	32 (≈ 64.5 µM)	32 (≈ 64.5 µM)
O=c1cc(NCC(CO)CNCc2ccc(Cl)c(Cl)c2)[nH]c2ccccc12 (centres undefined)	8 (≈ 19.7 µM)	11.9	16 (≈ 39.4 µM)	16 (≈ 39.4 µM)	16 (≈ 39.4 µM)	32 (≈ 78.8 µM)	32 (≈ 78.8 µM)	64 (≈ 158 µM)	8 (≈ 19.7 µM)	2 (≈ 4.92 µM)	16 (≈ 39.4 µM)	64 (≈ 158 µM)
CCOC(CNCc1ccc(Cl)c(Cl)c1)CNc1cc(=O)c2ccccc2[nH]1 (centres undefined)	4 (≈ 9.52 µM)	30.3	8 (≈ 19 µM)	8 (≈ 19 µM)	8 (≈ 19 µM)	16 (≈ 38.1 µM)	16 (≈ 38.1 µM)	16 (≈ 38.1 µM)	4 (≈ 9.52 µM)	1 (≈ 2.38 µM)	16 (≈ 38.1 µM)	16 (≈ 38.1 µM)
CC1(C)S[C@@H]2[C@H](NC(=O)[C@H](N)c3ccc(O)cc3)C(=O)N2[C@H]1C(=O)O [AMOXICILLIN]	64 (≈ 175 µM)		0.25 (≈ 0.684 µM)	0.125 (≈ 0.342 µM)	0.125 (≈ 0.342 µM)	0.125 (≈ 0.342 µM)	0.125 (≈ 0.342 µM)	0.25 (≈ 0.684 µM)	64 (≈ 175 µM)	8 (≈ 21.9 µM)	0.25 (≈ 0.684 µM)	0.125 (≈ 0.342 µM)
CC(C)(C)OC(=O)NC(CNCc1ccc(Cl)c(Cl)c1)CNc1cc(=O)c2ccccc2[nH]1 (centres undefined)	32 (≈ 65.1 µM)	103	32 (≈ 65.1 µM)	32 (≈ 65.1 µM)	32 (≈ 65.1 µM)	32 (≈ 65.1 µM)	32 (≈ 65.1 µM)	32 (≈ 65.1 µM)	32 (≈ 65.1 µM)	8 (≈ 16.3 µM)	32 (≈ 65.1 µM)	32 (≈ 65.1 µM)
NC(CNCc1ccc(Cl)c(Cl)c1)CNc1cc(=O)c2ccccc2[nH]1 (centres undefined)	64 (≈ 164 µM)	137	64 (≈ 164 µM)	64 (≈ 164 µM)	32 (≈ 81.8 µM)	64 (≈ 164 µM)	64 (≈ 164 µM)	64 (≈ 164 µM)	64 (≈ 164 µM)	16 (≈ 40.9 µM)	64 (≈ 164 µM)	64 (≈ 164 µM)
CN(C)C(CNCc1ccc(Cl)c(Cl)c1)CNc1cc(=O)c2ccccc2[nH]1 (centres undefined)	16 (≈ 38.2 µM)	39.6	64 (≈ 153 µM)	> 64	32 (≈ 76.3 µM)	64 (≈ 153 µM)	64 (≈ 153 µM)	> 64	16 (≈ 38.2 µM)	8 (≈ 19.1 µM)	64 (≈ 153 µM)	> 64
CN(C)C(CNc1cc(=O)c2ccccc2[nH]1)CN(Cc1ccc(Cl)c(Cl)c1)Cc1ccc(Cl)c(Cl)c1 (centres undefined)	> 64	131		> 64	> 64	> 64	> 64	> 64	> 64	> 64	> 64	> 64
C=CCOC(CNCc1ccc(Cl)c(Cl)c1)CNc1cc(=O)c2ccccc2[nH]1 (centres undefined)	2 (≈ 4.63 µM)	29.4	4 (≈ 9.25 µM)	8 (≈ 18.5 µM)	4 (≈ 9.25 µM)	8 (≈ 18.5 µM)	16 (≈ 37 µM)	8 (≈ 18.5 µM)	2 (≈ 4.63 µM)	1 (≈ 2.31 µM)	8 (≈ 18.5 µM)	16 (≈ 37 µM)
C/C(=C\C(=O)OCCCCCCCCC(=O)O)C[C@@H]1OC[C@H](C[C@@H]2O[C@H]2[C@@H](C)[C@H](C)O)[C@@H](O)[C@H]1O [MUPIROCIN]	1 (≈ 2 µM)			0.5 (≈ 0.999 µM)	2 (≈ 3.99 µM)	0.25 (≈ 0.499 µM)	0.25 (≈ 0.499 µM)	0.25 (≈ 0.499 µM)	2 (≈ 3.99 µM)	1 (≈ 2 µM)	> 64	0.25 (≈ 0.499 µM)
CC(C)OC(CNCc1ccc(Cl)c(Cl)c1)CNc1cc(=O)c2ccccc2[nH]1 (centres undefined)	4 (≈ 9.21 µM)	91	8 (≈ 18.4 µM)	16 (≈ 36.8 µM)	16 (≈ 36.8 µM)	16 (≈ 36.8 µM)	16 (≈ 36.8 µM)	16 (≈ 36.8 µM)	4 (≈ 9.21 µM)	2 (≈ 4.6 µM)	16 (≈ 36.8 µM)	32 (≈ 73.7 µM)

From ChEMBL document CHEMBL1152839, “2-[2-Substituted-3-(3,4-dichlorobenzylamino)propylamino]-1H-quinolin-4-ones as Staphylococcus aureus methionyl-tRNA synthetase inhibitors” (Eur J Med Chem, 2009)
